A word on the IC50: it is the concentration that gives 50% inhibition.

These results are taken from ChEMBL document CHEMBL4622992, “New Polyaminoisoprenyl Antibiotics Enhancers against Two Multidrug-Resistant Gram-Negative Bacteria from Enterobacter and Salmonella Species” (J Med Chem, 2020).

In data set [1] the test system is Salmonella typhimurium. Description: Potentiation of doxycycline-induced antibacterial activity against Salmonella enterica subsp. enterica serovar Typhimurium BN10055 assessed as ratio of the doxycycline alone MIC to doxycycline MIC in presence of MIC/4 level of compound incubated for 18 hrs. In kind it is functional. The gist of the method: (§1)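 Broth microdilution in MH broth, 10^5 CFU inoculum, two-fold antibiotic dilutions, with or without compound at MIC/4. MIC is the lowest concentration with no visible growth after 18 h at 37°C. Gain is antibiotic MIC alone divided by MIC with compound. MICs repeated in at least three independent experiments; up to 5% DMSO.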

The test system of data set [2] is Salmonella typhimurium. Briefly: Potentiation of nalidixic acid-induced antibacterial activity against Salmonella enterica subsp. enterica serovar Typhimurium BN10055 assessed as ratio of the nalidixic acid alone MIC to […] in presence of MIC/4 level of compound incubated for 18 hrs. It counts as functional. The gist of the method:
as §1

In data set [3] the test system is Salmonella typhimurium. Briefly: Potentiation of chloramphenicol-induced antibacterial activity against Salmonella enterica subsp. enterica serovar Typhimurium BN10055 assessed as ratio of the chloramphenicol alone MIC to […] in presence of MIC/4 level of compound incubated for 18 hrs. In kind it is functional. The gist of the method:
as §1

Data set [4] deals with Klebsiella aerogenes. Description: Potentiation of erythromycin-induced antibacterial activity against Enterobacter aerogenes Ea289 assessed as ratio of the erythromycin alone MIC to erythromycin MIC in presence of MIC/4 level of compound incubated for 18 hrs.
Data set [5] has as its system Klebsiella aerogenes. Briefly: Potentiation of doxycycline-induced antibacterial activity against Enterobacter aerogenes Ea289 assessed as ratio of the doxycycline alone MIC to doxycycline MIC in presence of MIC/4 level of compound incubated for 18 hrs. In kind it is functional. The gist of the method:
as §1

Data set [6] can be described thus: Toxicity in CHO cells assessed as reduction in cell viability incubated for 24 hrs by WST1 assay. In kind it is cell-based. Particulars: Chinese hamster (Cricetulus griseus). The gist of the method: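 CHO-K1 cells in McCoy's 5A with 10% FCS, exposed in triplicate to 30–1200 μM compound for 24 h at 37°C. After PBS washes, 30 min in medium with 10% WST-1; absorbance at 450 nm. IC50 is the concentration giving 50% loss of viable cells.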
A general note: Tetrazolium dyes change colour on reduction, which living cells bring about.

Data set [7] concerns Klebsiella aerogenes. Briefly: Potentiation of chloramphenicol-induced antibacterial activity against Enterobacter aerogenes Ea289 assessed as ratio of the chloramphenicol alone MIC to […] in presence of MIC/4 level of compound incubated for 18 hrs. It counts as functional. The gist of the method:
as §1

Data set [8] relates to Salmonella typhimurium. Briefly: Potentiation of erythromycin-induced antibacterial activity against Salmonella enterica subsp. enterica serovar Typhimurium BN10055 assessed as ratio of the erythromycin alone MIC to erythromycin MIC in presence of MIC/4 level of compound incubated for 18 hrs. In kind it is functional. The gist of the method: as §1
The subject of data set [9] is Klebsiella aerogenes. Briefly: Potentiation of nalidixic acid-induced antibacterial activity against Enterobacter aerogenes Ea289 assessed as ratio of the nalidixic acid alone MIC to nalidixic acid MIC in presence of MIC/4 level of compound incubated for 18 hrs.
Data set [10] has as its system Klebsiella aerogenes. Briefly: Potentiation of chloramphenicol-induced antibacterial activity against Enterobacter aerogenes Ea289 assessed as efficiency index by measuring sum of gain factor for each test compound reported for chloramphenicol/nalidixic acid/doxycycline/erythromycin and divided by concentration of test compound. In kind it is functional. Particulars: pooled result: one value given for 2 cell lines, strains, targets or settings. The gist of the method:
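Gain factors (antibiotic MIC alone / MIC with compound at MIC/4; broth dilution, 18 h, 37°C) for erythromycin, doxycycline, nalidixic acid and chloramphenicol are summed, then divided by the compound concentration used in the assay.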

The nature of data set [11]: Toxicity index, ratio of IC50 for toxicity in CHO cells to concentration of test compound causing at least 8 times decrease of MIC of almost 3 antibiotics (chloramphenicol/nalidixic acid/doxycycline/erythromycin ) against Enterobacter aerogenes Ea289. It counts as cell-based. Particulars: hamster, pooled result: one value given for 2 cell lines, strains, targets or settings.

Bounds are passed on as bounds.

With `CC(C)=CCC/C(C)=C\CCC(C)=CCNCCN`, the Ratio in data set [1] is recorded as 32; in data set [2], 64; in [3] it was 8; in data set [4] it was 128; in data set [5], 8; in [7], 4. Further, the Ratio amounted to 32 in data set [8] and 8 in [9]. In addition, in [6], the IC50 at 24 h is 32.3 µM.

In the case of `CC(C)=CCCC(C)=CCNCCCN1CCCC1`, the Ratio turned out to be 2 in data set [1]; 4 in data set [2]; 2 in [3]; 1 in data set [4]; 2 in [5]; 1 in data set [7]. The Ratio in [8] stood at 1; in [9], 2. Also, the IC50 at 24 h in [6] was > 150 µM.

Take `CC(C)=CCC/C(C)=C\CCC(C)=CCNCCCN`: the Ratio in data set [1] was found to be 32; in data set [2], 128; in [3], 32; in data set [4], 256; in data set [5] it was 64; in data set [7] it was 16. Also, the Ratio is on record as 64 in [8] and 16 in data set [9]. For the same molecule, the IC50 at 24 h in data set [6] was found to be 32.1 µM.

For `CC(C)=CCC/C(C)=C\CCC(C)=CCNCCCOCCCCOCCCN`, the Ratio stood at 8 in data set [1]; 16 in data set [2]; 4 in data set [3]; 2 in [4]; 8 in data set [5]; 4 in data set [7]. The results for the Ratio in [8] and in data set [9] were 4 and 2, respectively. For the same molecule, the IC50 at 24 h in data set [6] is > 150 µM.

`CC(C)=CCC/C(C)=C\CCC(C)=CCNCCCCCN`: the Ratio in data set [1] was 16; in [2], 16; in data set [3], 8; in data set [4], 32; in [5], 64; in [7], 16. Moreover, the Ratio came to 2 in data set [8] and 8 in [9]. In data set [6], the IC50 at 24 h is 38.4 µM.

In the case of `CC(C)=CCC/C(C)=C\CCC(C)=CCNCCNCCNCCNCCN`, the Ratio stood at 4 in [1]; 16 in data set [2]; 8 in data set [3]; 8 in data set [4]; 32 in data set [5]; 8 in data set [7]. Besides, the Ratio in data set [8] amounted to 1; in [9], 16. In data set [10], the Activity_index was determined as 1.49. Also, the IC50 at 24 h in data set [6] stood at 43.5 µM. The selectivity ratio in data set [11] amounted to 5.37.

For the molecule `CC(C)=CCC/C(C)=C\CCC(C)=CCNCCCN1CCOCC1`, the Ratio turned out to be 16 in data set [1]; 32 in data set [2]; 8 in data set [3]; 16 in data set [4]; 32 in data set [5]; 8 in [7]. Further, the Ratio in data set [8] is 4; in data set [9], 8. The IC50 at 24 h in data set [6] was found to be 57.6 µM.

On to `CC(C)=CCCC(C)=CCNCCCN1CCOCC1`, for which the Ratio in data set [1] turned out to be 2; in data set [2], 1; in data set [3], 2; in data set [4] it was 1; in data set [5], 2; in data set [7], 1. Besides, the Ratio in data set [8] and in data set [9] was 1 in each case. In addition, the IC50 at 24 h in [6] was > 150 µM.

`CC(C)=CCC/C(C)=C\CCC(C)=CCNCCCN1CCN(CCCN)CC1`: the Ratio in [1] is given as 32; in data set [2], 64; in data set [3] it was 8; in [4], 128; in data set [5] it was 128; in [7], 8. For the same molecule, the Ratio in data set [8] was determined as 4; in [9] it was 32. The IC50 at 24 h in data set [6] is 33.8 µM.

Regarding `CCN(CC)CCCNCCCNCC=C(C)CCC=C(C)C`, the Ratio in data set [1] is 32; in data set [2] it was 64; in data set [3], 16; in [4], 32; in data set [5] it was 32; in [7], 16. For the same molecule, the Ratio in [8] and in [9] was 8 each time. Also, the Activity_index in data set [10] is recorded as 1.66. For the same molecule, the IC50 at 24 h in data set [6] is 30.9 µM. Besides, the selectivity ratio in data set [11] was determined as 1.98.

On to `CC(C)=CCCC(C)=CCNCCCNCCCCNCCCN`, for which the Ratio in [1] worked out at 16; in data set [2], 64; in data set [3], 16; in data set [4], 4; in data set [5] it was 16; in [7], 8. Besides, the values for the Ratio in data set [8] and in data set [9] were 2 and 16, respectively. The Activity_index in data set [10] is recorded as 0.57. Also, the IC50 at 24 h in data set [6] is > 150 µM. Besides, the selectivity ratio in data set [11] stood at 4.8.

For `CC(C)=CCC/C(C)=C\CCC(C)=CCNCCCN1CCCC1`, the Ratio in data set [1] is 32; in [2], 128; in [3] it was 16; in [4] it was 64; in data set [5], 32; in [7], 16. Besides, the Ratio in data set [8] and in data set [9] was 16 in each case. Moreover, the IC50 at 24 h in [6] turned out to be 85.3 µM.

Consider `CC(C)=CCCC(C)=CCNCCCN1CCCC1=O`, for which the Ratio stood at 1 in data set [1]; 1 in [2]; 1 in data set [3]; 2 in data set [4]; 2 in data set [5]; 1 in data set [7]. In addition, the Ratio in data set [8] and in data set [9] was 1 throughout. Besides, the IC50 at 24 h in data set [6] is > 150 µM.

Consider `CC(C)=CCCC(C)=CCNCCCN`, for which the Ratio in [1] is listed as 16; in data set [2], 32; in data set [3] it was 8; in data set [4], 32; in [5], 16; in [7] it was 8. The Ratio in [9] is 8. In addition, in [6], the IC50 at 24 h is > 150 µM.

Take `CC(C)=CCCC(C)=CCNCCN`: the Ratio came to 16 in data set [1]; 16 in data set [2]; 8 in data set [3]; 4 in data set [4]; 32 in data set [5]; 4 in [7]. Also, the Ratio was 1 in data set [8] and 4 in [9]. In data set [6], the IC50 at 24 h stood at 36.2 µM.

On to `CC(C)=CCCC(C)=CCNCCCN(C)CCCN`, for which the Ratio is recorded as 16 in data set [1]; 32 in [2]; 16 in data set [3]; 32 in data set [4]; 16 in data set [5]; 16 in data set [7]. The Ratio in [9] came to 8. Also, in data set [10], the Activity_index was found to be 0.01. Besides, the half-inhibitory concentration (IC50) at 24 h in data set [6] was > 150 µM. Besides, the selectivity ratio in data set [11] is 0.06.

Consider `CC(C)=CCC/C(C)=C\CCC(C)=CCNCCCNCCCCNCCCN`, for which the Ratio is recorded as 8 in [1]; 64 in data set [2]; 32 in data set [3]; 8 in [4]; 16 in data set [5]; 16 in [7]. Moreover, the Ratio in data set [9] is recorded as 32. Moreover, the Activity_index in data set [10] is 1.61. Moreover, the IC50 at 24 h in data set [6] came to 143 µM. In data set [11], the selectivity ratio was determined as 9.15.

Regarding `CC(C)=CCC/C(C)=C\CCC(C)=CCNCCCCN`, the Ratio in data set [1] is given as 16; in [2], 64; in data set [3], 8; in data set [4] it was 256; in data set [5], 64; in data set [7], 16. Further, the Ratio in [8] turned out to be 4; in data set [9], 16. In addition, the IC50 at 24 h in [6] was 18.1 µM.
